These results are taken from ChEMBL document CHEMBL1156069, “Optimising metabolic stability in lipophilic chemical space: the identification of a metabolically stable pyrazolopyrimidine CRF-1 receptor antagonist” (Bioorg Med Chem Lett, 2009).

Each structure is given as a SMILES string.

Usually Ki stands for a measure of affinity in units of concentration, obtained from inhibition or displacement. By half-life is commonly meant the time needed for the level to fall by half in the phase considered. A lower half-life goes with rapid decline. The term bioavailability denotes the share of a dose that reaches the circulation, judged against a reference dose that is usually intravenous. The low end stands for poor availability, the high end for good availability.

Data set [1] deals with Liver microsomes. The experiment in a line: Intrinsic clearance in human liver microsomes assessed per mg of protein. The class given is ADME, Microsome. (In general: Liver microsomes are vesicles of endoplasmic reticulum, rich in cytochrome P450 enzymes.)
The subject of data set [2] is Liver microsomes. The experiment in a line: Intrinsic clearance in rat liver microsomes assessed per mg of protein. The data set is classed as ADME, Microsome.
The target of data set [3] is T1, Corticotropin-releasing factor receptor 1 (Homo sapiens, UniProt P34998).
T1 sequence (P34998 whole entry): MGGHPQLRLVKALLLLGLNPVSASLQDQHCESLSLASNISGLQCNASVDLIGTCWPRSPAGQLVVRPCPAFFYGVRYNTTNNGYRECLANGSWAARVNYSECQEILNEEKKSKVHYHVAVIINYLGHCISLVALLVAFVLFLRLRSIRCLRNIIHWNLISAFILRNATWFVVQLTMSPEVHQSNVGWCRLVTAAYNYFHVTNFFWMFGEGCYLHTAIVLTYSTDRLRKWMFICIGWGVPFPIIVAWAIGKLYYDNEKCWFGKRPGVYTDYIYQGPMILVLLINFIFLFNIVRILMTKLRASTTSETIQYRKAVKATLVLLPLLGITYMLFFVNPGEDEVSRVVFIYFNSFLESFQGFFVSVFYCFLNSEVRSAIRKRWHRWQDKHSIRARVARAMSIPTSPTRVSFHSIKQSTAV
Briefly: Antagonist activity at human recombinant CRF1 receptor expressed in CHO cells assessed as inhibition of CRF-induced cAMP production. The class given is functional, cell-based. A digest of the protocol: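 CHO cells stably expressing recombinant human CRF-1, grown in DMEM:F12 with 10% FBS, 1% Glutamax and Geneticin at 37 °C, 5% CO2 to 70% confluence. hCRF (10 nM final) added with compound to 10,000 cells/well in PBS with IBMX. cAMP read by enzyme-fragment complementation kit. 0.5-log serial dilutions, repeated tests, 4-parameter logistic IC50. Ki by Cheng–Prusoff from agonist EC50 measured the same day.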
A general note: cAMP levels reflect the balance of adenylyl cyclase and phosphodiesterase activity.

Data set [4] is described as follows: Half life in rat at 0.1 mg/kg, iv and 5 mg/kg, po. The class given is ADME, organism-based. As to conditions: in vivo.
Data set [5] is described as follows: Chemical stability of the compound. The data set is classed as physicochemical.
Data set [6] in a line: Clearance in rat at 0.1 mg/kg, iv and 5 mg/kg, po. The data set is classed as ADME, organism-based. As to conditions: in vivo.
Data set [7] is described as follows: Chemical stability at pH 1.2 assessed as compound remaining at 50 degC after 14 days. The class given is physicochemical. As to conditions: buffer, read-out: Stability.
Data set [8] in a line: Volume of distribution in rat at 0.1 mg/kg, iv and 5 mg/kg, po. The data set is classed as ADME, organism-based. As to conditions: in vivo.
Data set [9] can be described thus: Bioavailability in rat at 0.1 mg/kg, iv and 5 mg/kg, po. The class given is ADME, organism-based. As to conditions: in vivo.

For the compound `CCCN(CCOC)c1nc(C)nc2c1c(C)nn2-c1ccc(OC)nc1OC`, the clearance in data set [1] worked out at 218 µL/min/mg; in [2], 159 µL/min/mg. For the same compound, in data set [3], the inhibitory constant (Ki) worked out at 17 nM.
For `COc1ccc(-n2nc(C)c3c(NC(C4CC4)C4CC4)nc(C)nc32)c(C)c1` the same measures were less than 12 µL/min/mg, 24 µL/min/mg and 35 nM.
In the same order, the values of `CCCN(CCOC)c1nc(C)nc2c1c(C)nn2-c1ccc(OC)nc1C` are 117 µL/min/mg, 163 µL/min/mg and 43 nM.
In the same order, the values of `CCCN(CCO)c1nc(C)nc2c1c(C)nn2-c1ccc(OC)cc1C` are 80 µL/min/mg, 117 µL/min/mg and 129 nM.
Take `COCCN(CCOC)c1nc(C)nc2c1c(C)nn2-c1ccc(OC)cc1C`: the clearance in [1] was determined as 66 µL/min/mg; in [2], 47 µL/min/mg. Also, the Ki in data set [3] worked out at 193 nM.
For `CC[C@@H](COC)Nc1nc(C)nc2c1c(C)nn2-c1ccc(OC)cc1C` the same measures were 52 µL/min/mg, 105 µL/min/mg and 135 nM.
For `CCCN(CCOC)c1nc(C)nc2c1c(C)nn2-c1ccc(C(N)=O)nc1C` the same measures were 38 µL/min/mg, 13 µL/min/mg and 577 nM.
In the same order, the values of `CCN(CCOC)c1nc(C)nc2c1c(C)nn2-c1ccc(OC)cc1C` are 117 µL/min/mg, 104 µL/min/mg and 117 nM.
Take `CCC(CC)Nc1nc(C)nc2c1cnn2-c1ccc(OC)cc1C`: the values for the clearance in data set [1] and in data set [2] were 15 µL/min/mg and 246 µL/min/mg, respectively. Besides, the inhibitory constant (Ki) in data set [3] was found to be 85 nM.
For `CCCN(CCOC)c1nc(C)nc2c1c(C)nn2-c1ccc(OC)cc1OC` the same measures were 86 µL/min/mg, 90 µL/min/mg and 74 nM.
In the same order, the values of `CCCNCc1nnc(Nc2nc(C)nc3c2c(C)nn3-c2ccc(OC)cc2C)o1` are 34 µL/min/mg, 40 µL/min/mg and 996 nM.
As to `CCCN(CC(=O)N(C)C)c1nc(C)nc2c1c(C)nn2-c1ccc(OC)cc1C`, the clearance in [1] turned out to be 18 µL/min/mg; in [2], 22 µL/min/mg. Moreover, the Ki in data set [3] worked out at 1410 nM.
In the same order, the values of `CCCN(CCOC)c1nc(C)nc2c1c(C)nn2-c1ccc(C#N)cc1C` are 147 µL/min/mg, less than 11 µL/min/mg and 101 nM.
For `CCC[C@@H](CO)Nc1nc(C)nc2c1c(C)nn2-c1ccc(OC)cc1C` the same measures were 10 µL/min/mg, 36 µL/min/mg and 574 nM.
In the same order, the values of `CCCNCc1noc(Nc2nc(C)nc3c2c(C)nn3-c2ccc(OC)cc2C)n1` are 51 µL/min/mg, 66 µL/min/mg and 84 nM.
Turning to `CCCN(CCOC)c1nc(C)nc2c1c(C)nn2-c1ccc(OC)cc1C`, the clearance in data set [1] worked out at 172 µL/min/mg; in [2] it was 23 µL/min/mg. In addition, the inhibitory constant (Ki) in data set [3] worked out at 13 nM.
With `CCCCN(CC)c1nc(C)nc2c1c(C)nn2-c1c(C)cc(C)cc1C`, in [1], the clearance is more than 320 µL/min/mg. Further, the inhibitory constant (Ki) in data set [3] turned out to be 9 nM.
Consider `CCC[C@H](CO)Nc1nc(C)nc2c1c(C)nn2-c1ccc(OC)cc1C`, for which the figures for the clearance in data set [1] and in data set [2] were 23 µL/min/mg and 41 µL/min/mg, respectively. Moreover, the Ki in [3] stood at 76 nM.
In the same order, the values of `CCCNCc1nccn1Nc1nc(C)nc2c1c(C)nn2-c1ccc(OC)cc1C` are 96 µL/min/mg, 67 µL/min/mg and 400 nM.
Turning to `CCCN(CCOC)c1nc(C)nc2c1cnn2-c1ccc(OC)cc1C`, the clearance stood at 16 µL/min/mg in data set [1] and 387 µL/min/mg in data set [2]. Also, the inhibitory constant (Ki) in data set [3] is 132 nM.
In the same order, the values of `CC[C@H](CO)Nc1nc(C)nc2c1c(C)nn2-c1ccc(OC)cc1C` are less than 7 µL/min/mg, 23 µL/min/mg and 1130 nM.
For `CCCNCc1cncn1Nc1nc(C)nc2c1c(C)nn2-c1ccc(OC)cc1C` the same measures were 196 µL/min/mg, 85 µL/min/mg and 2500 nM.
In the same order, the values of `CC[C@@H](CO)Nc1nc(C)nc2c1c(C)nn2-c1ccc(OC)cc1C` are less than 7 µL/min/mg, 27 µL/min/mg and 620 nM.
As for `COc1ccc(-n2ncc3c(NC(C4CC4)C4CC4)nc(C)nc32)c(C)c1`, in data set [4], the half-life was 1.9 h. In addition, the Stability entry in data set [5] was “Stable”. For the same compound, the values for the clearance in data set [6], in [1] and in data set [2] were 27 mL/min/kg, less than 11 µL/min/mg and 25 µL/min/mg, respectively. For the same compound, in [7], the remaining at 336 h worked out at 51%. In data set [8], this compound came in with a Vd of 7 L/kg. In data set [9], the bioavailability came out at 43%. In [3], the Ki stood at 32 nM.
`CC[C@H](COC)Nc1nc(C)nc2c1c(C)nn2-c1ccc(OC)cc1C`: the results for the clearance in data set [1] and in data set [2] were 37 µL/min/mg and 53 µL/min/mg, respectively. In data set [3], the inhibition constant (Ki) was 210 nM.
For `CCCN(CCOC)c1nc(C)nc2c1c(C)nn2-c1ccc(C(N)=O)cc1C` the same measures were 17 µL/min/mg, 22 µL/min/mg and 275 nM.
In the same order, the values of `CCCN(CCOC)c1nc(C)nc2c1c(C)nn2-c1ccc(C#N)cc1C#N` are 151 µL/min/mg, 166 µL/min/mg and 632 nM.
For `CCC(CC)Nc1nc(C)nc2c1c(C)nn2-c1ccc(OC)cc1C` the same measures were 64 µL/min/mg, 72 µL/min/mg and 42 nM.
Take `CCCNCc1nc(Nc2nc(C)nc3c2c(C)nn3-c2ccc(OC)cc2C)no1`: the clearance was determined as 29 µL/min/mg in [1] and 58 µL/min/mg in [2]. Further, the inhibitory constant (Ki) in data set [3] worked out at 124 nM.
In the case of `CCCN(CCOC)c1nc(C)nc2c1c(C)nn2-c1cnc(N(C)C)cc1C`, the clearance in data set [1] came out at 160 µL/min/mg; in data set [2], 206 µL/min/mg. Further, the Ki in data set [3] amounted to 183 nM.
